The source of these data is ChEMBL document CHEMBL1122233, “Antihypertensive 9-substituted 1-oxa-4,9-diazaspiro[5.5]undecan-3-ones” (J Med Chem, 1983).

For assay [1], the system named is Rattus norvegicus. Put plainly: Percentage fall in systolic blood pressure after 2 hours at 6.25 mg/kg given perorally. To be noted: route oral. It counts as functional, Artery. Summed up:
(§1)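 Male Okamoto-Aoki SHR, four per group, with a concurrent vehicle control group. Oral dosing in water (0.1 mL/10 g) on two consecutive mornings. After the day-2 dose, rats were restrained in a 30 °C chamber. Tail-cuff systolic pressure was taken at 1-4 h from four traces per rat. Result is % decrease versus control mean, by 1-tailed t test, p ≤ 0.05.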

The test system of assay [2] is Rattus norvegicus. The assay is described as follows: Percentage fall in systolic blood pressure after 3 hours at 12.5 mg/kg given perorally. It counts as functional, Artery. To be noted: route oral. The method, boiled down: as §1
Assay [3] concerns Rattus norvegicus. Put plainly: Percentage fall in systolic blood pressure after 4 hours at 6.25 mg/kg given perorally. To be noted: route oral. It counts as functional, Artery. Summed up: as §1
Assay [4] concerns the target T1, Adrenergic receptor alpha-1 (Rattus norvegicus, UniProt P15823+P23944+P43140).
T1 sequence (P15823 whole entry): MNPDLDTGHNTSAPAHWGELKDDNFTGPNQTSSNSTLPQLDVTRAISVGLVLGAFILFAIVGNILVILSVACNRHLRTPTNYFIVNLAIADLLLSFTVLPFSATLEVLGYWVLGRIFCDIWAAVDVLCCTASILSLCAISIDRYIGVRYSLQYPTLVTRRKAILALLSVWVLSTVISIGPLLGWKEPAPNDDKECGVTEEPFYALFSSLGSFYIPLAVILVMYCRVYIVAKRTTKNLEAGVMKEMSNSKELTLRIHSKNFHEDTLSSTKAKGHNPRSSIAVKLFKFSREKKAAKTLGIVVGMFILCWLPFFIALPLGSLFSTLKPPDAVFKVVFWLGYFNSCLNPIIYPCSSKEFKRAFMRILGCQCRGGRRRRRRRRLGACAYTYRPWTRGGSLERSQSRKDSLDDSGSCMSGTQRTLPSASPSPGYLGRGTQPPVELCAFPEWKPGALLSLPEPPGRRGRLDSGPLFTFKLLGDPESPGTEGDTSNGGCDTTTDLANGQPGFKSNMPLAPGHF
T1 sequence (P23944 whole entry): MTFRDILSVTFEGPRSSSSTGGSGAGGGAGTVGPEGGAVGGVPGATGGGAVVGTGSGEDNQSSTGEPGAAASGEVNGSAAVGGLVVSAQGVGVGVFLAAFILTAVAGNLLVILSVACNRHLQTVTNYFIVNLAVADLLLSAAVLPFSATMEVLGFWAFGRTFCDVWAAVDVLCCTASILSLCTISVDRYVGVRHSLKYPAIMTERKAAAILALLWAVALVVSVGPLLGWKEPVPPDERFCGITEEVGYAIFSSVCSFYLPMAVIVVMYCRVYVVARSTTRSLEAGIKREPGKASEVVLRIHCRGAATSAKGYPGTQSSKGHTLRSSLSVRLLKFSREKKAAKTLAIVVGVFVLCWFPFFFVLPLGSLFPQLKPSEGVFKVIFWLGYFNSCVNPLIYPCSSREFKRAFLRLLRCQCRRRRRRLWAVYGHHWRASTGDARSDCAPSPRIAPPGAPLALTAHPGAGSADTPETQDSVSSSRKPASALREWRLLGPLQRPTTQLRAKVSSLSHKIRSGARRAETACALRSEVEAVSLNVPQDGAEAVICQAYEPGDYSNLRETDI
T1 sequence (P43140 whole entry): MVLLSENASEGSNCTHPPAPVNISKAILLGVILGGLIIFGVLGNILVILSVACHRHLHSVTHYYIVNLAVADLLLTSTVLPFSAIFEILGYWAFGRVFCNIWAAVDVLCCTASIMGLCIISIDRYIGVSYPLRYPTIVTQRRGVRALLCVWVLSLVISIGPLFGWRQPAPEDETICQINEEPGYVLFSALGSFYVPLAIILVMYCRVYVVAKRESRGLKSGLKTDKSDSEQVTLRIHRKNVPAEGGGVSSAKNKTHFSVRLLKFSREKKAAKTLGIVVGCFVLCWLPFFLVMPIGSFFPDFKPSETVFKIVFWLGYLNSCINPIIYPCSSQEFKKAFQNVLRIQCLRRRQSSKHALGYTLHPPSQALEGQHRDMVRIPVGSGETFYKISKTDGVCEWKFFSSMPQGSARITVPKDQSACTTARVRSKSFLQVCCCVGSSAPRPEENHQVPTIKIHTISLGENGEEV
The assay is described as follows: Affinity for alpha-1 adrenoceptor of rat cerebral cortex was determined by ligand binding using [3H]prazosin. The format is tissue-based. Summed up: (§2)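 Washed rat cerebral cortex membranes (homogenised in 50 mM Tris-HCl pH 7.8, pelleted at 48000g, washed 3 times) at 2.5 mg/mL protein. […] Ice-cold buffer stop, then filtration. Nonspecific binding defined with 200 μmol norepinephrine. KI from IC50 by Cheng-Prusoff, given as negative log.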

For assay [5], the system named is Rattus norvegicus. The assay is described as follows: Percentage fall in systolic blood pressure after 4 hours at 12.5 mg/kg given perorally. It counts as functional, Artery. To be noted: route oral. Summed up: as §1
Assay [6] has as its system Rattus norvegicus. The assay is described as follows: Percentage fall in systolic blood pressure after 3 hours at 6.25 mg/kg given perorally. It counts as functional, Artery. To be noted: route oral. Summed up:
as §1

In assay [7] the test system is Rattus norvegicus. Put plainly: Percentage fall in systolic blood pressure after 1 hr at 6.25 mg/kg given perorally. It counts as functional, Artery. To be noted: route oral. Summed up:
as §1

In assay [8] the test system is Rattus norvegicus. Put plainly: Percentage fall in systolic blood pressure after 1 hr at 12.5 mg/kg given perorally. The format is functional, Artery. To be noted: route oral. The method, boiled down:
as §1

Assay [9] deals with Rattus norvegicus. Put plainly: Percentage fall in systolic blood pressure after 3 hours at 50 mg/kg given perorally. The format is functional, Artery. To be noted: route oral. The method, boiled down: as §1
The test system of assay [10] is Rattus norvegicus. Put plainly: Percentage fall in systolic blood pressure after 2 hours at 12.5 mg/kg given perorally. It counts as functional, Artery. To be noted: route oral. The method, boiled down:
as §1

Assay [11] concerns Rattus norvegicus. Put plainly: Percentage fall in systolic blood pressure after 4 hours at 50 mg/kg given perorally. The format is functional, Artery. To be noted: route oral. The method, boiled down: as §1
Assay [12] relates to Rattus norvegicus. Put plainly: Percentage fall in systolic blood pressure after 2 hours at 50 mg/kg given perorally. The format is functional, Artery. To be noted: route oral. The method, boiled down: as §1
In assay [13] the target is T2, Adrenergic receptor alpha-2 (Rattus norvegicus, UniProt P22086+P19328+P22909).
T2 sequence (P22086 whole entry): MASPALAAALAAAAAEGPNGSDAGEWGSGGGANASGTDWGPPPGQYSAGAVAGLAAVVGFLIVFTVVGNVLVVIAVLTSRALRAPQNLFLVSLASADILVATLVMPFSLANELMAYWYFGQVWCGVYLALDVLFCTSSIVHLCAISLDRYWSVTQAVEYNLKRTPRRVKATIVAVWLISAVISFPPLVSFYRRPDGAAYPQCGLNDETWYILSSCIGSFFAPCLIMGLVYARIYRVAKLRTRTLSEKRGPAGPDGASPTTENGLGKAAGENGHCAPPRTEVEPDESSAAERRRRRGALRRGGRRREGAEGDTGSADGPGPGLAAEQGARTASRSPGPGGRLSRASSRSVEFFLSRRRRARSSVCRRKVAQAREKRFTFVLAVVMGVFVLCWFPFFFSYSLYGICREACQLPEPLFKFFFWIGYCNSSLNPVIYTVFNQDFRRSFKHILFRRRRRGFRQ
T2 sequence (P19328 whole entry): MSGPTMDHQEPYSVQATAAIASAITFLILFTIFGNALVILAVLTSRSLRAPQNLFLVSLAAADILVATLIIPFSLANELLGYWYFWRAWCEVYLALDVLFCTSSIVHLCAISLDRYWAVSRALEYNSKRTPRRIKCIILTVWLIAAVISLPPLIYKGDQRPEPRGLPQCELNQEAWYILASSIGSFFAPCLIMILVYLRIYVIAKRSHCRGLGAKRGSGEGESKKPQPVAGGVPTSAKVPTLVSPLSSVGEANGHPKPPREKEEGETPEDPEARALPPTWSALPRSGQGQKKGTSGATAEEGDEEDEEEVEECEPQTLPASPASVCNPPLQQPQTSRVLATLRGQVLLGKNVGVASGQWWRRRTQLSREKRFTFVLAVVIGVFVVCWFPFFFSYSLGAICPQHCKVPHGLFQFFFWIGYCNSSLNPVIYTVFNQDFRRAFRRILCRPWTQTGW
T2 sequence (P22909 whole entry): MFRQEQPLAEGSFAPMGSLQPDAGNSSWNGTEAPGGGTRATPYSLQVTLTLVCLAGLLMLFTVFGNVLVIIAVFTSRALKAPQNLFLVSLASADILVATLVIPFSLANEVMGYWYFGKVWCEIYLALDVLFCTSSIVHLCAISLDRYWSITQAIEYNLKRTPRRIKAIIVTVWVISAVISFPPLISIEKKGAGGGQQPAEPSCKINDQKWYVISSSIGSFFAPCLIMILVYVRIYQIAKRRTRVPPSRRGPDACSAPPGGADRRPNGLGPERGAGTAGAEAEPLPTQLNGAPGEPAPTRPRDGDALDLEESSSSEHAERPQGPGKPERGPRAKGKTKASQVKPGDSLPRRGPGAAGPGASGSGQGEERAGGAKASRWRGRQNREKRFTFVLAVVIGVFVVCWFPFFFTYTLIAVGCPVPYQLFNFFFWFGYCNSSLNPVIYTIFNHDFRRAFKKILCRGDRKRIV
Put plainly: Affinity for alpha-2 adrenergic receptor of rat cerebral cortex was determined by ligand binding using [3H]yohimbine. The format is tissue-based. The method, boiled down: as §2

In assay [14] the test system is Rattus norvegicus. The assay is described as follows: Percentage fall in systolic blood pressure after 1 hr at 50 mg/kg given perorally. To be noted: route oral. The format is functional, Artery. Summed up:
as §1

Assay [15] concerns Rattus norvegicus. Put plainly: Percentage fall in systolic blood pressure after 1 hours at 12.5 mg/kg given perorally. It counts as functional, Artery. To be noted: route oral. The method, boiled down: (§3)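 Male Okamoto-Aoki spontaneously hypertensive rats, trained, in groups of four matched for mean systolic pressure; five treated groups and one vehicle control run concurrently. Oral dosing in water (solution or suspension, 0.1 mL/10 g) on two consecutive mornings. On day 2, rats were restrained at 30.0 ± 1.0 °C and tail-cuff systolic pressure recorded at 1–4 h; percent fall versus control, 1-tail t test, p ≤ 0.05.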

Assay [16] has as its system Rattus norvegicus. Put plainly: Percentage fall in systolic blood pressure after 1 hours at 3.1 mg/kg given perorally. It counts as functional, Artery. To be noted: route oral. Summed up:
as §3

Assay [17] concerns Rattus norvegicus. The assay is described as follows: Percentage fall in systolic blood pressure after 3 hours at 3.1 mg/kg given perorally. Details: dose 3.1 mg/kg. To be noted: Artery. It counts as functional, organism-based. Summed up: as §3
Assay [18] deals with Rattus norvegicus. Put plainly: Percentage fall in systolic blood pressure after 4 hours at 3.1 mg/kg given perorally. It counts as functional, organism-based. Details: dose 3.1 mg/kg. To be noted: Artery. The method, boiled down:
as §3

Assay [19] has as its system Rattus norvegicus. The assay is described as follows: Percentage fall in systolic blood pressure after 2 hours at 3.1 mg/kg given perorally. The format is functional, Artery. To be noted: route oral. Summed up: as §3

As to `O=C1COC2(CCN(CCc3c[nH]c4ccccc34)CC2)CN1`, the “Decrease in SBP” value is recorded as 30% in the assay on Rattus norvegicus [1]; 29% in the assay with Rattus norvegicus [2]; 19% with Rattus norvegicus [3]; 26% in the assay on Rattus norvegicus [5]; 20% with Rattus norvegicus [6]; 28% with Rattus norvegicus [7]. Also, the “Decrease in SBP” value in the assay with Rattus norvegicus [8] is 39%; with Rattus norvegicus [9] it was 48%; in the assay with Rattus norvegicus [10], 41%; in the assay with Rattus norvegicus [11], 41%; with Rattus norvegicus [12], 48%; in the assay on Rattus norvegicus [14] it was 53%. The entries for the “-Log Ki” value in assay [4] and in [13] were 7.41 and 6.2, respectively.

Turning to `CN1CC2(CCN(CCCC(=O)c3ccc(F)cc3)CC2)OCC1=O`, the “Decrease in SBP” value is 46% with Rattus norvegicus [15]; 25% in the assay on Rattus norvegicus [2]; 19% in the assay on Rattus norvegicus [5]; 26% in the assay with Rattus norvegicus [16]; “Not significant” in the assay with Rattus norvegicus [17]; “Not significant” in the assay on Rattus norvegicus [18]. Also, the “Decrease in SBP” value is 27% in the assay on Rattus norvegicus [19] and 37% with Rattus norvegicus [10].
